Published values of several laboratories.
Each line is one published result; the experiments were not run side by side.
Effect on: enzyme activity
Action: inhibitor
CDK5 with p35: Cyclin-dependent kinase 5, with p35 (CDK5, Homo sapiens, UniProt Q00535)
CDK5 with p25: Cyclin-dependent kinase 5, with p25 (CDK5, Homo sapiens, UniProt Q00535)

SMILES | target | test | setting | remaining activity [%]
CCN(CC)c1ccc(C2=NNC(=O)CC2C)cc1[N+](=O)[O-] (stereo not shown) | CDK5 with p35 | – | 10 µM | 109
Cc1cnc(NC2CCOCC2)nc1-n1cnc(C(=O)NC(CN)c2cc(F)cc(Cl)c2)c1 (stereo not shown) | CDK5 with p35 | radiometric | 1 µM | 4
Cc1sc(C(=O)NC2COC2)cc1-n1cc(NC(=O)Nc2c(F)cccc2Cl)cn1 | CDK5 with p25 | – | 10 µM | 97.6
CC(C)(O)[C@H]1CC[C@H](Nc2ccc3ncc(-c4cccc(C(F)(F)F)c4)n3n2)CC1 | CDK5 with p25 | – | 1 µM | 92.2
CC(C)(C)c1nc(-c2cccc(NS(=O)(=O)c3c(F)cccc3F)c2F)c(-c2ccnc(N)n2)s1 | CDK5 with p35 | radiometric | 1 µM | 82
CCCOc1ccc(OC)c(F)c1C(=O)c1ccc(C(=O)N[C@@H]2CNC[C@H]2NC(=O)c2ccc3[nH]ncc3c2)cc1 | CDK5 with p25 | – | 0.1 µM | 112
O=C(Nc1cnn(-c2csc(C(=O)NC3COC3)c2)c1)Nc1ccccc1Cl | CDK5 with p25 | – | 5 µM | 101
CC[C@H](C)[C@H](NC(=O)[C@H](CCC(N)=O)NC(=O)[C@H](CC(C)C)NC(=O)[C@H](CCSC)NC(=O)[C@H](CCCCN)NC(=O)[C@H](CO)NC(=O)[C@H](CO)NC(=O)[C@H](CCSC)NC(=O)[C@H](CC(C)C)NC(=O)[C@H](CC(N)=O)NC(=O)[C@@H](NC(=O)[C@@H](NC(=O)[C@H](CO)NC(=O)[C@H](CC(C)C)NC(=O)[C@H](CS)NC(=O)[C@H](CCCNC(=N)N)NC(=O)[C@H](CC(=O)O)NC(=O)[C@H](Cc1c[nH]c2ccccc12)NC(=O)[C@H](Cc1ccccc1)NC(=O)[C@H](C)NC(=O)[C@H](CCC(=O)O)NC(=O)[C@@H](N)CCCCN)C(C)C)[C@@H](C)CC)C(=O)N[C@@H](CC(N)=O)C(=O)N[C@@H](C)C(=O)O | CDK5 with p25 | radiometric | 500 µM, 20 min | 28
O=C(Nc1cnn(-c2csc(C(=O)NC3COC3)c2)c1)Nc1c(F)cccc1Cl | CDK5 with p25 | – | 5 µM | 88.2
COc1cc(Cl)c(C(=O)N[C@@H](CN[C@H]2CC[C@@H](N)CC2)Cc2ccc(C#N)cc2)cc1-c1ccc(CN[C@H](C)c2ccc(C)cc2)o1 | CDK5 with p25 | – | 1 µM | 102
